ChEMBL document CHEMBL3580633, “Benzoxaborole antimalarial agents. Part 4. Discovery of potent 6-(2-(alkoxycarbonyl)pyrazinyl-5-oxy)-1,3-dihydro-1-hydroxy-2,1-benzoxaboroles” (J Med Chem, 2015)

Columns and labels:
[1] = test system: Plasmodium berghei; assay: Antiplasmodial activity against Plasmodium berghei infected in Swiss Webster mouse assessed as mouse survival at 33 mg/kg, po dosed once daily for 4 consecutive days beginning 1 hr after initial infection and measured on day 6 post infection by Giemsa staining method; type: functional
Method in brief: (§1)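 Female Swiss Webster mice (about 20 g) were infected ip with 6 × 10^6 P. berghei-infected erythrocytes from a donor mouse. They were dosed by oral gavage once daily for 4 days, starting 1 h post-infection, in PEG 300/propylene glycol/water (55/25/20 by weight). Parasitemia was read daily on Giemsa smears from day 4, and mice were euthanized above 50% parasitemia. Percent survival was tracked to 21 days.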

[2] = test system: Plasmodium berghei; assay: Antiplasmodial activity against Plasmodium berghei infected in Swiss Webster mouse assessed as mouse survival at 100 mg/kg, po dosed once daily for 4 consecutive days beginning 1 hr after initial infection and measured on day 7 post infection by Giemsa staining method; type: functional
Method in brief: (§2)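 Female Swiss Webster mice (about 20 g) infected ip with 6 × 10^6 P. berghei-infected erythrocytes. Oral gavage once daily for 4 days, starting 1 h after infection. Vehicle PEG300/propylene glycol/water (55/25/20 by weight). Giemsa-smear parasitemia counted daily from day 4. Mice euthanised above 50% parasitemia. Survival followed to day 21, 5 mice per dose, chloroquine 30 mg/kg as reference.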

[3] = test system: Plasmodium berghei; assay: Antiplasmodial activity against Plasmodium berghei infected in Swiss Webster mouse assessed as mouse survival at 11 mg/kg, po dosed once daily for 4 consecutive days beginning 1 hr after initial infection and measured on day 9 post infection by Giemsa staining method; type: functional; method in brief: as §2
[4] = test system: Plasmodium berghei; assay: Antiplasmodial activity against Plasmodium berghei infected in Swiss Webster mouse assessed as mouse survival at 100 mg/kg, po dosed once daily for 4 consecutive days beginning 1 hr after initial infection and measured on day 9 post infection by Giemsa staining method; type: functional; method in brief: as §2
[5] = test system: Plasmodium berghei; assay: Antiplasmodial activity against Plasmodium berghei infected in Swiss Webster mouse assessed as mouse survival at 33 mg/kg, po dosed once daily for 4 consecutive days beginning 1 hr after initial infection and measured on day 9 post infection by Giemsa staining method; type: functional; method in brief: as §1
[6] = test system: Plasmodium berghei; assay: Antiplasmodial activity against Plasmodium berghei infected in Swiss Webster mouse assessed as mouse survival at 33 mg/kg, po dosed once daily for 4 consecutive days beginning 1 hr after initial infection and measured on day 12 post infection by Giemsa staining method; type: functional; method in brief: as §1
[7] = test system: Plasmodium berghei; assay: Antiplasmodial activity against Plasmodium berghei infected in Swiss Webster mouse assessed as mouse survival at 100 mg/kg, po dosed once daily for 4 consecutive days beginning 1 hr after initial infection and measured on day 11 post infection by Giemsa staining method; type: functional; method in brief: as §2
[8] = test system: Plasmodium berghei; assay: Antiplasmodial activity against Plasmodium berghei infected in Swiss Webster mouse assessed as mouse survival at 33 mg/kg, po dosed once daily for 4 consecutive days beginning 1 hr after initial infection and measured on day 11 post infection by Giemsa staining method; type: functional; method in brief: as §1
[9] = test system: Plasmodium berghei; assay: Antiplasmodial activity against Plasmodium berghei infected in Swiss Webster mouse assessed as mouse survival at 3 mg/kg, po dosed once daily for 4 consecutive days beginning 1 hr after initial infection and measured on day 9 post infection by Giemsa staining method; type: functional; method in brief: as §2
[10] = test system: Plasmodium berghei; assay: Antiplasmodial activity against Plasmodium berghei infected in Swiss Webster mouse assessed as mouse survival at 11 mg/kg, po dosed once daily for 4 consecutive days beginning 1 hr after initial infection and measured on day 10 post infection by Giemsa staining method; type: functional; method in brief: as §2
[11] = test system: Plasmodium berghei; assay: Antiplasmodial activity against Plasmodium berghei infected in Swiss Webster mouse assessed as mouse survival at 33 mg/kg, po dosed once daily for 4 consecutive days beginning 1 hr after initial infection and measured on day 4 post infection by Giemsa staining method; type: functional; method in brief: as §1
[12] = test system: Plasmodium berghei; assay: Antiplasmodial activity against Plasmodium berghei infected in Swiss Webster mouse assessed as mouse survival at 100 mg/kg, po dosed once daily for 4 consecutive days beginning 1 hr after initial infection and measured on day 12 post infection by Giemsa staining method; type: functional; method in brief: as §2
[13] = test system: Plasmodium berghei; assay: Antiplasmodial activity against Plasmodium berghei infected in Swiss Webster mouse assessed as mouse survival at 100 mg/kg, po dosed once daily for 4 consecutive days beginning 1 hr after initial infection and measured on day 10 post infection by Giemsa staining method; type: functional; method in brief: as §2
[14] = test system: Plasmodium berghei; assay: Antiplasmodial activity against Plasmodium berghei infected in Swiss Webster mouse assessed as mouse survival at 1 mg/kg, po dosed once daily for 4 consecutive days beginning 1 hr after initial infection and measured on day 6 post infection by Giemsa staining method; type: functional; method in brief: as §2
[15] = test system: Plasmodium berghei; assay: Antiplasmodial activity against Plasmodium berghei infected in Swiss Webster mouse assessed as mouse survival at 1 mg/kg, po dosed once daily for 4 consecutive days beginning 1 hr after initial infection and measured on day 7 post infection by Giemsa staining method; type: functional; method in brief: as §2
[16] = test system: Plasmodium berghei; assay: Antiplasmodial activity against Plasmodium berghei infected in Swiss Webster mouse assessed as mouse survival at 33 mg/kg, po dosed once daily for 4 consecutive days beginning 1 hr after initial infection and measured on day 10 post infection by Giemsa staining method; type: functional; method in brief: as §1
[17] = test system: Plasmodium berghei; assay: Antiplasmodial activity against Plasmodium berghei infected in Swiss Webster mouse assessed as mouse survival at 11 mg/kg, po dosed once daily for 4 consecutive days beginning 1 hr after initial infection and measured on day 8 post infection by Giemsa staining method; type: functional; method in brief: as §2
[18] = Clearance in CD1 mouse at 5 mg/kg, iv by HPLC coupled to tandem mass spectrometry; type: ADME, organism-based; conditions: in vivo
Method in brief: (§3)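 Adult female CD-1 mice received 5 mg/kg by both the iv and the oral-gavage route. Two vehicles were used: PEG 400/dimethylacetamide/water (45/10/45, pH 5.8), or PEG 300/propylene glycol/water (55/25/20, pH 5.9). Blood samples were collected and drug was quantified by HPLC-tandem MS.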

[19] = test system: Mus musculus; assay: Oral bioavailability in CD1 mouse at 5 mg/kg by HPLC coupled to tandem mass spectrometry; type: ADME, organism-based; conditions: in vivo; method in brief: as §3
[20] = Volume of distribution at steady state in CD1 mouse at 5 mg/kg, iv by HPLC coupled to tandem mass spectrometry; type: ADME, organism-based; conditions: in vivo, read-out: Vdss; method in brief: as §3
[21] = test system: Liver microsome; assay: Stability in human liver microsomes assessed as compound remaining at 1 uM incubated for 1 hr in presence of NADPH by LC/MS/MS method; type: ADME
Method in brief: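 Compound at 1 μM final (from a 1 mg/mL DMSO stock) was incubated with mouse or human liver microsomes (0.5 mg/mL protein) in 100 mM potassium phosphate, pH 7.4, at 37 °C with shaking, with or without 1 mM NADPH. Samples were taken over 0–120 min and tested in duplicate. Reactions were quenched with cold acetonitrile plus internal standard and analyzed by LC/MS/MS.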

[22] = Cmax in CD1 mouse at 5 mg/kg, po by HPLC coupled to tandem mass spectrometry; type: ADME, organism-based; set-up: dose 5 mg/kg, route oral; conditions: in vivo; method in brief: as §3
[23] = AUC (0 to infinity) in CD1 mouse at 5 mg/kg, iv by HPLC coupled to tandem mass spectrometry; type: ADME, organism-based; set-up: dose 5 mg/kg, route intravenous, time infinity; conditions: in vivo; method in brief: as §3
[24] = Terminal half life in CD1 mouse at 5 mg/kg, iv by HPLC coupled to tandem mass spectrometry; type: ADME, organism-based; conditions: in vivo, read-out: beta t1/2 (converted); method in brief: as §3
[25] = Tmax in CD1 mouse at 5 mg/kg, po by HPLC coupled to tandem mass spectrometry; type: ADME, organism-based; conditions: in vivo; method in brief: as §3

O=C(O)c1cnc(Oc2ccc3c(c2)B(O)OC3)cn1
survival at 33 mg/kg [1]: 100%
survival at 100 mg/kg [2]: 100%
survival at 11 mg/kg [3]: 20%
survival at 100 mg/kg [4]: 60%
survival at 33 mg/kg [5]: 40%
survival at 33 mg/kg [6]: 0%
survival at 100 mg/kg [7]: 60%
survival at 33 mg/kg [8]: 40%
survival at 3 mg/kg [9]: 0%
survival at 11 mg/kg [10]: 20%
survival at 33 mg/kg [11]: 100%
survival at 100 mg/kg [12]: 0%
survival at 100 mg/kg [13]: 60%
survival at 1 mg/kg [14]: 100%
survival at 1 mg/kg [15]: 80%
survival at 33 mg/kg [16]: 40%
survival at 11 mg/kg [17]: 60%

O=C(O)c1ccc(Oc2ccc3c(c2)B(O)OC3)cn1
survival at 33 mg/kg [1]: 100%
survival at 100 mg/kg [2]: 100%
survival at 11 mg/kg [3]: 0%
survival at 100 mg/kg [4]: 0%
survival at 33 mg/kg [5]: 0%
survival at 3 mg/kg [9]: 0%
survival at 33 mg/kg [11]: 100%
survival at 1 mg/kg [14]: 100%
survival at 1 mg/kg [15]: 60%
survival at 11 mg/kg [17]: 40%

COC(=O)c1cnc(Oc2ccc3c(c2)B(O)OC3)cn1
clearance [18]: 208 mL/min/kg
survival at 33 mg/kg [1]: 100%
survival at 100 mg/kg [2]: 100%
survival at 11 mg/kg [3]: 80%
survival at 100 mg/kg [4]: 100%
survival at 33 mg/kg [5]: 100%
F [19]: 23%
Vd [20]: 0.926 L/kg
Stability [21]: 0%
survival at 33 mg/kg [6]: 20%
survival at 100 mg/kg [7]: 100%
survival at 33 mg/kg [8]: 100%
survival at 3 mg/kg [9]: 40%
survival at 11 mg/kg [10]: 80%
Cmax [22]: 160 ng/mL
survival at 33 mg/kg [11]: 100%
survival at 100 mg/kg [12]: 100%
survival at 100 mg/kg [13]: 100%
AUC(0-inf) [23]: 400 ng·h/mL
survival at 1 mg/kg [14]: 100%
half-life [24]: 18 min
survival at 1 mg/kg [15]: 100%
Tmax [25]: 15 min
survival at 33 mg/kg [16]: 100%
survival at 11 mg/kg [17]: 100%

NC(=O)c1cnc(Oc2ccc3c(c2)B(O)OC3)cn1
clearance [18]: 37.7 mL/min/kg
survival at 33 mg/kg [1]: 100%
survival at 100 mg/kg [2]: 100%
survival at 11 mg/kg [3]: 60%
survival at 100 mg/kg [4]: 60%
survival at 33 mg/kg [5]: 60%
F [19]: 99%
Vd [20]: 0.973 L/kg
Stability [21]: 87%
survival at 3 mg/kg [9]: 0%
survival at 11 mg/kg [10]: 0%
Cmax [22]: 1380 ng/mL
survival at 33 mg/kg [11]: 100%
survival at 100 mg/kg [13]: 0%
AUC(0-inf) [23]: 2200 ng·h/mL
survival at 1 mg/kg [14]: 100%
half-life [24]: 24 min
survival at 1 mg/kg [15]: 60%
Tmax [25]: 15 min
survival at 33 mg/kg [16]: 0%
survival at 11 mg/kg [17]: 100%
